Measured values taken from ChEMBL document CHEMBL4385599, “Neutral sphingomyelinase 2 inhibitors based on the 4-(1H-imidazol-2-yl)-2,6-dialkoxyphenol scaffold” (Eur J Med Chem, 2019).
pIC50: −log10 of the molar value.

Tests used:
[1] = Selectivity index, ratio of IC50 for horseradish peroxidase to IC50 for Inhibition of human recombinant nSMase expressed in HEK293 cells; type: cell-based
Homo sapiens [2] = species on record: Homo sapiens; assay: Selectivity index, ratio of IC50 for alkaline phosphatase (unknown origin) to IC50 for Inhibition of human recombinant nSMase expressed in HEK293 cells; type: cell-based
[3] = biological target: T1, Sphingomyelin phosphodiesterase 3 (Homo sapiens, UniProt Q9NY59); assay: Inhibition of human recombinant nSMase expressed in HEK293 cells using sphingomyelin as substrate by alkaline phosphatase, choline oxidase and horseradish peroxidase dependent H2O2 detection based fluorescence coupled assay
T1 sequence (Q9NY59 whole entry): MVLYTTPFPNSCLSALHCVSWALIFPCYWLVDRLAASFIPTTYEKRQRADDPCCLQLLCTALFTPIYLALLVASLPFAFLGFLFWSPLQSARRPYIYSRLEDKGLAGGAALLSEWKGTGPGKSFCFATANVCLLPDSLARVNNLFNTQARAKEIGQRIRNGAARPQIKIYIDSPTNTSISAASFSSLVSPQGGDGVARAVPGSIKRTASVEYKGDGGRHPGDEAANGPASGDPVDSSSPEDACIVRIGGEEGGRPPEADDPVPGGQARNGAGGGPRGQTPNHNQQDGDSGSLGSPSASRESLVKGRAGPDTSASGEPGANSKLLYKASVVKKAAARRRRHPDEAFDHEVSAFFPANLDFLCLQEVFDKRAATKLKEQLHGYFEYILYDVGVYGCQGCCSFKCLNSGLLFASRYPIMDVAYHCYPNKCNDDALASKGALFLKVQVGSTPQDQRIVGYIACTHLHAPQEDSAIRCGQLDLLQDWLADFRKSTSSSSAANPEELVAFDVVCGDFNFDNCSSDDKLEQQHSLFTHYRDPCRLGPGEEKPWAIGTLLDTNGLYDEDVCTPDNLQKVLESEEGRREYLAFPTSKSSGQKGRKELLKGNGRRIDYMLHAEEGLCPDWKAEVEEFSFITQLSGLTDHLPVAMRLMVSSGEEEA
How it was run: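 Fluorescence-based coupled assay with human recombinant nSMase2, alkaline phosphatase and choline oxidase; IC50 values are mean ± SD of at least three experiments.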

Homo sapiens [4] = species on record: Homo sapiens; assay: Selectivity index, ratio of IC50 for choline oxidase (unknown origin) to IC50 for Inhibition of human recombinant nSMase expressed in HEK293 cells; type: cell-based
[5] = Metabolic stability in mouse liver microsomes assessed as parent compound remaining in presence of UDPGA at 5 uM measured after 1 hr by LC/MS/MS method; type: ADME, Microsome
How it was run: (§1)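 Glucuronidation: compound in 50 mM Tris-HCl pH 7.5 with microsomes 0.5 mg/mL, 8 mM MgCl2, 25 μg/mL alamethicin, preincubated at 37 °C; started with UDPGA 2 mM final, triplicate; 60 min; quenched with cold acetonitrile plus internal standard; parent remaining by LC/MS/MS; cofactor-free controls.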

[6] = Metabolic stability in human liver microsomes assessed as parent compound remaining in presence of UDPGA at 5 uM measured after 1 hr by LC/MS/MS method; type: ADME, Microsome; how it was run: as §1
[7] = Metabolic stability in human liver microsomes assessed as parent compound remaining at 5 uM in presence of NADPH regenerating system measured after 1 hr by LC/MS/MS method; type: ADME, Microsome
[8] = Ratio of drug level in brain to plasma in CD-1 mouse at 10 mg/kg, po measured after 2 hrs by UPLC and LC-MS/MS analysis; type: ADME, organism-based
How it was run: (§2)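 Male CD-1 mice (25–30 g), single oral gavage 10 mg/kg in 5% DMSO, 5% polysorbate 80, 90% saline; 3 mice per time point, sacrificed at 0.5 and 2 h. Cardiac blood into heparin, plasma by centrifugation; brains flash frozen. Acetonitrile extraction with losartan internal standard; quantified by UPLC–LC-MS/MS against calibration curves in naïve plasma/brain matrix.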

[9] = Metabolic stability in mouse liver microsomes assessed as parent compound remaining at 5 uM in presence of NADPH regenerating system measured after 1 hr by LC/MS/MS method; type: ADME, Microsome
[10] = Drug level in CD-1 mouse treated with at 10 mg/kg, po 4-(4,5-Diisopropyl-1H-imidazol-2-yl)-2,6-dimethoxyphenol hydrochloride assessed as compound formation measured after 2 hrs by UPLC and LC-MS/MS analysis; type: ADME, organism-based; settings: in vivo; how it was run: as §2
[11] = biological target: T2, Sphingomyelin phosphodiesterase 3 (Rattus norvegicus, UniProt O35049); assay: Inhibition of rat brain neutral sphingomyelinase pre-incubated for 30 mins before p-nitrophenyl/phosphorylcholine substrate addition by spectrophotometry
T2 sequence (O35049 whole entry): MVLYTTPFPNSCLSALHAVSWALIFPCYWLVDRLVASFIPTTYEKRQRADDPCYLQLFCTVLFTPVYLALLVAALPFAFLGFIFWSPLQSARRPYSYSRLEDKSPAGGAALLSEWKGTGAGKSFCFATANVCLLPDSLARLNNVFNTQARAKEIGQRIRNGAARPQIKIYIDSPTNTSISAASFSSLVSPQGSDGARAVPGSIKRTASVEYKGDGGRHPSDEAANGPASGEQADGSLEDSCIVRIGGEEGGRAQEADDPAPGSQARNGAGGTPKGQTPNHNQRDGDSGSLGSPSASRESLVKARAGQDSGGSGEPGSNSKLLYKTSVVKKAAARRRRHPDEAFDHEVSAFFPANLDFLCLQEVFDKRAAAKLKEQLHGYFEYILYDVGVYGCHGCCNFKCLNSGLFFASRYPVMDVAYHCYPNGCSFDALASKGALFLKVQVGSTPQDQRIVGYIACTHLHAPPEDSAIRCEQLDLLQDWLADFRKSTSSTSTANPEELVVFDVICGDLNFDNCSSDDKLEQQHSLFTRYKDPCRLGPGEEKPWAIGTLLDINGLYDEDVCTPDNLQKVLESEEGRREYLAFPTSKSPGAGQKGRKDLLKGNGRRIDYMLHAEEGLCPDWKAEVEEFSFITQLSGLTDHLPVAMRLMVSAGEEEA

Compound	Ratio IC50 [1]	Ratio IC50 (Homo sapiens [2])	pIC50 [3]	Ratio IC50 (Homo sapiens [4])	Stability [5] [%]	Stability [6] [%]	Stability [7] [%]	BPR [8] [%]	Stability [9] [%]	Drug uptake [10]	pIC50 [11]
COc1cc(-c2ncc[nH]2)cc(OC)c1O	> 5	> 5	6.38	> 5							
COc1cc(-c2nc(-c3cccs3)c(-c3ccccc3)[nH]2)cc(OC)c1O					67	50	95	17	95		
COc1cc(-c2nc(-c3ccccc3)c(C(C)C)[nH]2)cc(OC)c1O	> 5	> 5	7.15	> 5			> 95		94		
COc1cc(-c2nc3c([nH]2)CCCC3)cc(OC)c1O	< 5	< 5	6.38	< 5							
COc1cc(OC)cc(-c2nc(-c3ccccc3)c(-c3cccs3)[nH]2)c1	> 5	> 5		> 5							
COc1cc(-c2nc(-c3ccc(C)cc3)c(-c3ccc(C)cc3)[nH]2)cc(OC)c1O	> 5	> 5	7.15	> 5			> 95		> 95		
COc1cc(-c2nc(-c3cccs3)c(C)[nH]2)cc(OC)c1O	> 5	> 5	7.70	> 5			73		95		
COc1cc(-c2ncc(-c3ccccc3)[nH]2)cc(OC)c1O	> 5	> 5		> 5							
COc1cc(-c2nc(-c3cccs3)c(-c3cccs3)[nH]2)cc(OC)c1O	> 5	> 5		> 5							
CC(C)Oc1cc(-c2nc(-c3ccccc3)c(-c3cccs3)[nH]2)cc(OC(C)C)c1O	> 5	> 5	7.40	> 5	> 95				4		
COc1cc(-c2nc(-c3ccccc3)c(-c3cccs3)[nH]2)ccc1O	> 5	> 5		> 5							
COc1cc(C2=NCCN2)cc(OC)c1O	> 5	> 5	< 4.00	> 5							
Oc1ccccc1-c1nc(-c2ccccc2)c(-c2cccs2)[nH]1	> 5	> 5	< 4.00	> 5							
CCOc1cc(-c2nc(-c3ccccc3)c(-c3cccs3)[nH]2)cc(OCC)c1O	> 5	> 5	8.00	> 5					35		
COc1cc(-c2nccs2)cc(OC)c1O	< 5	< 5	4.70	< 5							
Oc1c(OCC(F)(F)F)cc(-c2nc(-c3ccccc3)c(-c3cccs3)[nH]2)cc1OCC(F)(F)F	> 5	> 5	7.15	> 5			94		> 95		
COc1cc(-c2nc(C(C)C)c(C(C)C)[nH]2)cc(OC)c1O[C@@H]1O[C@H](C(=O)O)[C@@H](O)[C@H](O)[C@H]1O										Active	

Compound	Ratio IC50 [1]	Ratio IC50 (Homo sapiens [2])	pIC50 [3]	Ratio IC50 (Homo sapiens [4])	Stability [5] [%]	Stability [6] [%]	Stability [7] [%]	BPR [8] [%]	Stability [9] [%]	Drug uptake [10]	pIC50 [11]
COc1cc(-c2nc(C)c(-c3ccccc3)[nH]2)cc(OC)c1O	> 5	> 5		> 5			95		82		
COc1cc(-c2nc(C)c(C)[nH]2)cc(OC)c1O	< 5	< 5	6.28	< 5							
COc1cc(-c2nc(-c3ccccc3)c(-c3cccs3)[nH]2)cc(OC)c1OC	> 5	> 5	< 4.00	> 5							
COc1ccc(-c2nc(-c3cc(OC)c(O)c(OC)c3)[nH]c2-c2ccc(OC)cc2)cc1	> 5	> 5		> 5			75		73		
Oc1ccc(-c2nc(-c3ccccc3)c(-c3cccs3)[nH]2)cc1	< 5	< 5	5.68	< 5							
Oc1c(Cl)cc(-c2nc(-c3ccccc3)c(-c3cccs3)[nH]2)cc1Cl	> 5	> 5	< 4.00	> 5							
COc1cc(-c2nc(-c3ccccc3)c(-c3ccccc3)[nH]2)cc(OC)c1O	> 5	> 5		> 5			> 95		> 95		
Oc1c(OC2CCCC2)cc(-c2nc(-c3ccccc3)c(-c3cccs3)[nH]2)cc1OC1CCCC1	> 5	> 5	6.92	> 5							
CCCCc1[nH]c(-c2cc(OC)c(O)c(OC)c2)nc1C	> 5	> 5		> 5							
CC(C)(C)Oc1cc(-c2nc(-c3ccccc3)c(-c3cccs3)[nH]2)cc(OC(C)(C)C)c1O	> 5	> 5	6.28	> 5							
COc1cc(-c2nc(-c3ccco3)c(-c3ccco3)[nH]2)cc(OC)c1O	> 5	> 5	7.40	> 5							
COc1cc(-c2ncc(C)[nH]2)cc(OC)c1O	< 5	< 5	6.66	< 5							
O=C(/C=C\c1ccc(/C=C\C(=O)Nc2ccc(C3=NCCN3)cc2)cc1)Nc1ccc(C2=NCCN2)cc1											6.00
COc1cc(-c2nc(-c3ccc(C)cc3)c[nH]2)cc(OC)c1O	> 5	> 5	6.89	> 5							
CCc1nc(-c2cc(OC)c(O)c(OC)c2)[nH]c1CC	> 5	> 5	6.92	> 5			> 95		75		
Oc1cccc(-c2nc(-c3ccccc3)c(-c3cccs3)[nH]2)c1	> 5	> 5	< 4.00	> 5							
